Data set [1] concerns P388. Nature of the data set: Antitumor activity against mouse P388 cells allografted in ip dosed mouse assessed as increase in life span at optimal dose administered qd from day 1 to day 9 post tumor implantation relative to control. The class given is functional.
Data set [2] deals with L1210. Nature of the data set: Antitumor activity against mouse L1210 cells allografted in ip dosed mouse assessed as dose required for minimal activity administered qd from day 1 to day 9 post tumor implantation. To be noted: read-out: MED. In kind it is functional. A digest of the protocol:
(§1)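 Tumour cells were implanted ip (intracerebrally for IC-L1210), with the compound given in 0.9% saline ip, or orally to nonfasting mice in PO-L1210. Dose–response series each halved the preceding dose, expressed as mg/kg per injection. Activity was read as % increase in life-span (% ILS) over untreated controls, and from this the minimum, optimal and maximum active doses were taken.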

Data set [3] deals with L1210. Nature of the data set: Antitumor activity against mouse L1210 cells allografted in ip dosed mouse assessed as dose required for minimal activity administered qd on day 1, 5 and 9 post tumor implantation. In kind it is functional. To be noted: 24 h, read-out: MED. In short, it runs like this:
as §1

Data set [4] relates to L1210. As to the kind of experiment: Antitumor activity against 5-azacytidine-resistant mouse L1210 cells allografted in ip dosed mouse assessed as change in body weight at optimal dose administered qd from day 1 to day 9 post tumor implantation measured on day 5 relative to control. In kind it is functional. A digest of the protocol: (§2)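 Mice bearing tumour cells implanted ip (intracerebrally in the IC-L1210 system) got compound in 0.9% saline ip on the stated schedule, or orally to nonfasting animals in the PO-L1210 system. Day-1 dosing, per day, or every 6 h counted from implantation. The value is the difference in average body weight change (g) on day 5 between the optimal-dose group (T) and controls (C).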

Data set [5] has as its system L1210. As to the kind of experiment: Antitumor activity against mouse L1210 cells allografted in ip dosed mouse assessed as increase in life span at optimal dose administered qd on day 1 post tumor implantation relative to control. In kind it is functional. A digest of the protocol: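 L1210 leukemia cells implanted ip in mice. Drug given ip in 0.9% saline: day 1 only (QD1); days 1, 5, 9 (Q4D); every 6 h on days 1, 5, 9 (Q4D(Q6H)); or days 1-9 (QD1-9). Dose-response run in twofold steps, dose in mg/kg per injection. % ILS versus untreated controls at the optimal dose. Toxicity taken as test minus control body-weight change on day 5.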

Data set [6] has as its system L1210. As to the kind of experiment: Antitumor activity against mouse L1210 cells allografted in ip dosed mouse assessed as dose required for maximal activity administered qd from day 1 to day 9 post intracerebral tumor implantation. In kind it is functional. A digest of the protocol:
as §1

The subject of data set [7] is P388. As to the kind of experiment: Antitumor activity against mouse P388 cells allografted in ip dosed mouse assessed as change in body weight at optimal dose administered qd from day 1 to day 9 post tumor implantation measured on day 5 relative to control. In kind it is functional. In short, it runs like this: as §2
Data set [8] concerns L1210. Nature of the data set: Antitumor activity against mouse L1210 cells allografted in ip dosed mouse assessed as dose required for maximal activity administered qd on day 1, 5 and 9 post tumor implantation. The class given is functional. In short, it runs like this:
as §1

Data set [9] concerns L1210. As to the kind of experiment: Antitumor activity against mouse L1210 cells allografted in ip dosed mouse assessed as change in body weight at optimal dose administered qd from day 1 to day 9 post tumor implantation measured on day 5 relative to control. The class given is functional. A digest of the protocol:
as §2

The test system of data set [10] is L1210. Nature of the data set: Antitumor activity against mouse L1210 cells allografted in ip dosed mouse assessed as dose required for maximal activity administered every 6 hrs on day 1, 5 and 9 post tumor implantation. In kind it is functional. In short, it runs like this:
as §1

Data set [11] is described as follows: Chemical stability in 1 N ammonium hydroxide solution at room temperature after 7 days. In kind it is physicochemical. To be noted: 168 h. A digest of the protocol:
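The compound was stored 7 days at room temperature in 1 N ammonium hydroxide, then recovered and checked as the free base.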

Data set [12] in a line: Therapeutic index, ratio of toxicity in ip dosed mouse allografted with mouse L1210 cells assessed as highest dose required for 40% increase in life span to antitumor activity against mouse L1210 cells allografted in ip dosed mouse assessed as lowest dose required for 40% increase in life span. In kind it is organism-based. To be noted: in vivo, read-out: TI. A digest of the protocol: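 L1210 cells implanted ip in mice. Drug in 0.9% saline given ip once daily on days 1-9 (QD1-9), dose-response with each dose half of the next higher. % ILS measured against untreated controls. Dose-response data were pooled from five QD1-9 experiments. TI = highest dose giving 40% ILS ÷ lowest dose giving 40% ILS.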

Data set [13] has as its system P388. As to the kind of experiment: Antitumor activity against mouse P388 cells allografted in ip dosed mouse assessed as dose required for minimal activity administered qd from day 1 to day 9 post tumor implantation. In kind it is functional. To be noted: read-out: MED. A digest of the protocol:
as §1

The subject of data set [14] is P388. Nature of the data set: Antitumor activity against mouse P388 cells allografted in ip dosed mouse assessed as dose required for maximal activity administered qd from day 1 to day 9 post tumor implantation. The class given is functional. A digest of the protocol: as §1
The next data set relates to Mus musculus. Nature of the data set: Toxicity in ip dosed mouse allografted with 5-azacytidine-resistant mouse L1210 cells assessed as dose required for optimal activity administered qd from day 1 to day 9 post tumor implantation. In kind it is organism-based. To be noted: in vivo. In short, it runs like this:
as §1

Data set [15] can be described thus: Therapeutic index, ratio of toxicity in ip dosed mouse allografted with mouse L1210 cells assessed as optimal dose required for maximum increase in life span to antitumor activity against mouse L1210 cells allografted in ip dosed mouse assessed as lowest dose required for 40% increase in life span. The class given is organism-based. To be noted: in vivo, read-out: TI. A digest of the protocol:
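Mice tumored ip with L1210 and treated ip on days 1-9 (QD1-9) with drug in 0.9% saline, using serial twofold dose dilutions. Survival gain over untreated controls was expressed as % ILS. Dose-response relationships came from five QD1-9 experiments. TI = optimal dose for maximum % ILS ÷ lowest dose giving 40% ILS.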

The nature of data set [16]: Solubility of the compound in water at pH 6. In kind it is physicochemical.
Data set [17] has as its system L1210. As to the kind of experiment: Cytotoxicity against mouse L1210 cells assessed as cessation of growth in presence of cytidine. The class given is functional, cell-based.
A further data set relates to B16. As to the kind of experiment: Antitumor activity against mouse B16 cells allografted in ip dosed mouse assessed as dose required for minimal activity administered qd from day 1 to day 9 post tumor implantation. The class given is functional. To be noted: read-out: MED. In short, it runs like this: as §1
A short description of data set [18]: Half life of the compound at 25 degC at pH 7 by HPLC analysis. The class given is physicochemical.
Data set [19] in a line: Drug degradation in lactated Ringer's solution at 25 degC after 4.7 hrs. The class given is physicochemical. To be noted: read-out: Drug degradation.
For data set [20], the system named is L1210. Nature of the data set: Cytotoxicity against mouse L1210 cells assessed as cessation of growth in presence of uridine. In kind it is functional, cell-based.
Data set [21] relates to L1210. As to the kind of experiment: Cytotoxicity against mouse L1210 cells assessed as cessation of growth. The class given is functional, cell-based.
Data set [22] in a line: Drug degradation in 1 N ammonium hydroxide solution assessed as l-beta-D-Ribofuranosyl-3-guanylurea level. The class given is physicochemical.

The source made the active and inactive calls. No cut-off for these calls is given here.

For orientation: ILS means how much longer treated animals lived than controls. Broadly, the solubility is how much of the substance goes into solution per volume. Higher therefore signals much dissolved substance. Take `Cl.NC1=NC(=O)N([C@@H]2O[C@H](CO)[C@@H](O)[C@H]2O)CN1`: the ILS is on record as 85% in the data set on P388 [1] and 34% in the data set with L1210 [5]. Besides, the minimal effective dose was 3.13 mg/kg in the data set on L1210 [2], 12.5 mg/kg in the data set with L1210 [3] and 12.5 mg/kg in the data set with P388 [13]. The Activity was 0.1 g in the data set with L1210 [4], -4.3 g in the data set with P388 [7], -3.9 g in the data set with L1210 [9] and 25 mg/kg in the data set with Mus musculus. For the same compound, the MAD in the data set with L1210 [6] amounted to 100 mg/kg; with L1210 [8] it was 600 mg/kg; in the data set on L1210 [10], 150 mg/kg; with P388 [14], 200 mg/kg. For the same compound, the Stability result in [11] was “Stable”. For the same compound, the selectivity ratio in [12] stood at 40; in [15], 10. The same compound returned a solubility in [16] of 40 mg/mL.

By half-life is commonly meant how long it takes for the measured level to halve. The low end stands for fast loss, the high end for slow loss. `Nc1ncn([C@@H]2O[C@H](CO)[C@@H](O)[C@H]2O)c(=O)n1` [AZACITIDINE]: the ILS with P388 [1] came out at 127%; with L1210 [5] it was 73%. Also, the minimal effective dose in the data set on L1210 [2] turned out to be 0.75 mg/kg; in the data set on L1210 [3], 5 mg/kg; in the data set on B16, 1.5 mg/kg; in the data set with P388 [13], 0.75 mg/kg. Besides, the MAD in the data set on L1210 [6] is 0.75 mg/kg; in the data set on L1210 [8], 20 mg/kg; in the data set with L1210 [10], 5 mg/kg; with P388 [14] it was 3 mg/kg. The Activity is -4.3 g with P388 [7] and -3 g in the data set on L1210 [9]. The outcome with L1210 [17] and in the data set with L1210 [20] was inactive. In addition, the selectivity ratio in [12] was found to be 14; in [15] it was 7.5. The half-life in [18] was 48 h. Also, in data set [19], the degraded at 4.7 h was 15%. In addition, in the data set on L1210 [21], the result was Active. Also, the Stability entry in [22] was “Unstable”.

Values taken from ChEMBL document CHEMBL3272089, “Synthesis and antitumor activity of dihydro-5-azacytidine, a hydrolytically stable analogue of 5-azacytidine” (J Med Chem, 1977).
